From ChEMBL document CHEMBL2086320, “New synthetic inhibitors of fatty acid synthase with anticancer activity” (J Med Chem, 2012)
Activity calls are given as the source filed them. No cut-off for these calls is given here.

Key:
[1] = molecular target: Carnitine O-palmitoyltransferase 1, liver isoform (Rattus norvegicus, UniProt P32198); test: Stimulation of rat CPT1A expressed in Pichia pastoris mitochondrial using [3H]carnitine after 3 mins by forward exchange method; assay type: ADME; settings: 0.05 h
Outline: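 Mitochondria isolated from GS115 Pichia pastoris expressing rat CPT1A, used in a forward exchange assay with 200 µM inhibitor, 2 mM L-[³H]carnitine, 80 µM palmitoyl-CoA, 20 mM HEPES pH 7.0, 1% fatty-acid-free albumin and 40-75 mM KCl. Incubated 3 min at 30 °C, stopped with perchloric acid, butanol-extracted [³H]palmitoylcarnitine counted. Mean±SEM of at least three independent mitochondrial preparations.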

[2] = molecular target: Receptor tyrosine-protein kinase erbB-2 (Homo sapiens) (UniProt P04626); test: Inhibition of HER2 phosphorylation in human SK-BR-3 cells after 2 hrs by Western blot analysis; assay type: cell-based
Chain of Receptor tyrosine-protein kinase erbB-2 (Homo sapiens) (P04626 whole entry): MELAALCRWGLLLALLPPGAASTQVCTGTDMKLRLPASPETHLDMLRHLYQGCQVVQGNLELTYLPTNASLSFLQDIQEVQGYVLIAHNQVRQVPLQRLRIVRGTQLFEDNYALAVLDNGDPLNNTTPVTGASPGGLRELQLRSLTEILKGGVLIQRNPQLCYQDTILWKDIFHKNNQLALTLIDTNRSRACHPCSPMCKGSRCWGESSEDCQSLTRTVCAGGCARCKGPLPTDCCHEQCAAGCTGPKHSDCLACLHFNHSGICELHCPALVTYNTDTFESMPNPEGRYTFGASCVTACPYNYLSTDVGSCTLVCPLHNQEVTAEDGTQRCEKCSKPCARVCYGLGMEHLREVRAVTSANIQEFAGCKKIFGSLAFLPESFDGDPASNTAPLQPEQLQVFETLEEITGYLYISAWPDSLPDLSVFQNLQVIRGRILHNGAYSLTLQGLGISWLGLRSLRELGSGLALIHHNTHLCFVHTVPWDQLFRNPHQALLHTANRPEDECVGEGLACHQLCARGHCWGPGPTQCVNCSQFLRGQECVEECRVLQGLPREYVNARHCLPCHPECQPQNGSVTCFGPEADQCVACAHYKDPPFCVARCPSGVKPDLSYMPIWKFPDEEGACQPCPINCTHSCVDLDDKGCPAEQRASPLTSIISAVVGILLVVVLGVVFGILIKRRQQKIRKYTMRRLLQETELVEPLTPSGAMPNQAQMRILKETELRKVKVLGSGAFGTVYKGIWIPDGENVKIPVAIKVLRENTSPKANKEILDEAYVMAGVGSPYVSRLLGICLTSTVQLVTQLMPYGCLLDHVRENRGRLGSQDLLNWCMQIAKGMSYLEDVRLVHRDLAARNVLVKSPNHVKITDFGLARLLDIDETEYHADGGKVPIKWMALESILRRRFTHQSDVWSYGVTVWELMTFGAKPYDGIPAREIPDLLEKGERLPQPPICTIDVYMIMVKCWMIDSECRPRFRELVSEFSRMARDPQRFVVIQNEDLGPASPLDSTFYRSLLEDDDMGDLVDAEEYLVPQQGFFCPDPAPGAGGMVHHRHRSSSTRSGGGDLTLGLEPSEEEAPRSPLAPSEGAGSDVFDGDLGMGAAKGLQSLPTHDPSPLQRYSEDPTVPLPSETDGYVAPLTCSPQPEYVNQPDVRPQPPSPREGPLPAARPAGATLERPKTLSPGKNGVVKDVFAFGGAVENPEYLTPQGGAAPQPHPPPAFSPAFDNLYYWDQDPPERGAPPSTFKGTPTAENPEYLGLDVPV
Outline: (§1)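 SK-Br3 cells treated for set times (6, 12 or 24 h; p-HER2 also at 2 h), trypsinized, and lysed in Tris pH 7.5/EDTA/NaCl/PMSF buffer. Equal protein resolved by SDS-PAGE (3-8% gel for HER2 forms, 4-12% gel for AKT/ERK). Blots blocked in 2.5% milk/TBS-T, primary antibody overnight at 4 °C, HRP secondary, chemiluminescence; β-actin reprobe as loading control. At least two independent experiments.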

[3] = system: SK-BR-3; test: Induction of apoptosis in human SKBR3 cells assessed as cleavage of PARP by Western blot analysis; assay type: functional, cell-based; settings: TDE = time-dependent effect
Outline: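 SK-Br3 cells treated for up to 48 h, then immunoblotted for PARP on a 4-12% SDS gel. Intact PARP at 116 kDa, cleavage fragment at 89 kDa. Chemiluminescent detection with β-actin reprobe as loading control. At least two independent experiments.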

[4] = system: A549; test: Cytotoxicity against human A549 cells; assay type: functional, cell-based
Outline: (§2)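 MTT colorimetric assay: cells seeded at 5 or 7 x 10³ cells/well, attached overnight, then given fresh medium with a range of compound concentrations for 48 h at 37 °C, 5% CO2. MTT added for 3 h, formazan dissolved in DMSO, absorbance read at 570 or 540 nm. IC50 as mean±SEM from at least two independent experiments in duplicate or triplicate.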

[5] = system: NCI-H460; test: Cytotoxicity against human H460 cells; assay type: functional, cell-based; outline: as §2
[6] = Cytotoxicity against human HCC827 cells; assay type: functional, cell-based; outline: as §2
[7] = system: AU565; test: Cytotoxicity against human AU565 cells; assay type: functional, cell-based; outline: as §2
[8] = system: BT-20; test: Cytotoxicity against human BT20 cells; assay type: functional, cell-based; outline: as §2
[9] = system: MDA-MB-231; test: Cytotoxicity against human MDA-MB-231 cells; assay type: functional, cell-based; outline: as §2
[10] = system: ZR-75-1; test: Cytotoxicity against human ZR-75-1 cells; assay type: functional, cell-based; outline: as §2
[11] = system: MCF7; test: Cytotoxicity against human MCF7 cells; assay type: functional, cell-based; outline: as §2
[12] = system: SK-BR-3; test: Cytotoxicity against human SKBR3 cells; assay type: functional, cell-based
Outline: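 SK-Br3 cells (McCoy's 5A, 10% FBS) in MTT assay: seeded at 5 or 7 x 10³ cells/well, attached overnight, exposed 48 h to a range of concentrations. MTT 3 h at 37 °C, formazan in DMSO, absorbance at 570 or 540 nm. IC50 as mean±SEM of two independent experiments in triplicate.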

[13] = system: SK-OV-3; test: Cytotoxicity against human SKOV3 cells; assay type: functional, cell-based; outline: as §2
[14] = system: HepG2; test: Cytotoxicity against human HepG2 cells; assay type: functional, cell-based; outline: as §2
[15] = system: SK-HEP1; test: Cytotoxicity against human SKHEP1 cells; assay type: functional, cell-based; outline: as §2
[16] = system: Bel-7402; test: Cytotoxicity against human Bel7402 cells; assay type: functional, cell-based; outline: as §2
[17] = system: A-431; test: Cytotoxicity against human A431 cells; assay type: functional, cell-based; outline: as §2
[18] = system: PANC-1; test: Cytotoxicity against human PANC1 cells; assay type: functional, cell-based; outline: as §2
[19] = system: HCT-116; test: Cytotoxicity against human HCT116 cells; assay type: functional, cell-based; outline: as §2
[20] = molecular target: Receptor tyrosine-protein kinase erbB-2 (Homo sapiens) (UniProt P04626); test: Inhibition of HER2 phosphorylation in human SK-BR-3 cells after 6 hrs by Western blot analysis; assay type: cell-based
Outline: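 SK-Br3 cells treated for 6, 12 or 24 h, harvested with trypsin-EDTA, lysed in Tris-HCl pH 7.5/EDTA/NaCl/PMSF buffer at 4 °C. Equal protein run on 3-8% SDS-PAGE and transferred to nitrocellulose. Membranes probed overnight at 4 °C with anti-phospho-HER2 mouse monoclonal, then peroxidase secondary and chemiluminescence. Re-probed for β-actin as loading control. Gels are representative of at least two independent experiments.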

[21] = system: SK-BR-3; test: Cytotoxicity against human SKBR3 cells transfected with FASN specific siRNA assessed as cell death up to 10 uM by MTT assay; assay type: functional, cell-based
Outline: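 SK-Br3 cells transfected with a pool of three FASN-specific siRNAs (72 h), run alongside control-transfected cells. MTT viability read after 24 h compound exposure instead of 48 h. Knockdown checked by FASN immunoblot with β-actin. Mean±SEM of three experiments in duplicate; Student's t-test against the same concentration in control-transfected cells.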

[22] = Selectivity ratio of IC50 for human HL7702 cells to IC50 for human SKBR3 cells; assay type: ADME, cell-based; settings: HL7702 cells (normal) versus SKBR3 cells, read-out: Ratio IC50
[23] = Selectivity ratio of IC50 for human HMEpC cells to IC50 for human SKBR3 cells; assay type: ADME, cell-based, SK-BR-3; settings: HMEpC cells (normal) versus SKBR3 cells, read-out: Ratio IC50
[24] = Antiproliferative activity against human HL7702 cells; assay type: cell-based; settings: L02; outline: as §2
[25] = Antiproliferative activity against human HMEpC cells; assay type: cell-based; outline: as §2
[26] = system: SK-BR-3; test: Cytotoxicity against human SKBR3 cells after 48 hrs by MTT assay; assay type: functional, cell-based; settings: SK-BR-3, 48 h; outline: as §2
[27] = molecular target: Fatty acid synthase (Homo sapiens) (UniProt P49327); test: Inhibition of FASN in human SK-BR-3 cells assessed as oxidation of NADPH at 4 uM after 24 hrs by Spectrophotometric analysis relative to control; assay type: cell-based
Chain of Fatty acid synthase (Homo sapiens) (P49327 whole entry, looked up): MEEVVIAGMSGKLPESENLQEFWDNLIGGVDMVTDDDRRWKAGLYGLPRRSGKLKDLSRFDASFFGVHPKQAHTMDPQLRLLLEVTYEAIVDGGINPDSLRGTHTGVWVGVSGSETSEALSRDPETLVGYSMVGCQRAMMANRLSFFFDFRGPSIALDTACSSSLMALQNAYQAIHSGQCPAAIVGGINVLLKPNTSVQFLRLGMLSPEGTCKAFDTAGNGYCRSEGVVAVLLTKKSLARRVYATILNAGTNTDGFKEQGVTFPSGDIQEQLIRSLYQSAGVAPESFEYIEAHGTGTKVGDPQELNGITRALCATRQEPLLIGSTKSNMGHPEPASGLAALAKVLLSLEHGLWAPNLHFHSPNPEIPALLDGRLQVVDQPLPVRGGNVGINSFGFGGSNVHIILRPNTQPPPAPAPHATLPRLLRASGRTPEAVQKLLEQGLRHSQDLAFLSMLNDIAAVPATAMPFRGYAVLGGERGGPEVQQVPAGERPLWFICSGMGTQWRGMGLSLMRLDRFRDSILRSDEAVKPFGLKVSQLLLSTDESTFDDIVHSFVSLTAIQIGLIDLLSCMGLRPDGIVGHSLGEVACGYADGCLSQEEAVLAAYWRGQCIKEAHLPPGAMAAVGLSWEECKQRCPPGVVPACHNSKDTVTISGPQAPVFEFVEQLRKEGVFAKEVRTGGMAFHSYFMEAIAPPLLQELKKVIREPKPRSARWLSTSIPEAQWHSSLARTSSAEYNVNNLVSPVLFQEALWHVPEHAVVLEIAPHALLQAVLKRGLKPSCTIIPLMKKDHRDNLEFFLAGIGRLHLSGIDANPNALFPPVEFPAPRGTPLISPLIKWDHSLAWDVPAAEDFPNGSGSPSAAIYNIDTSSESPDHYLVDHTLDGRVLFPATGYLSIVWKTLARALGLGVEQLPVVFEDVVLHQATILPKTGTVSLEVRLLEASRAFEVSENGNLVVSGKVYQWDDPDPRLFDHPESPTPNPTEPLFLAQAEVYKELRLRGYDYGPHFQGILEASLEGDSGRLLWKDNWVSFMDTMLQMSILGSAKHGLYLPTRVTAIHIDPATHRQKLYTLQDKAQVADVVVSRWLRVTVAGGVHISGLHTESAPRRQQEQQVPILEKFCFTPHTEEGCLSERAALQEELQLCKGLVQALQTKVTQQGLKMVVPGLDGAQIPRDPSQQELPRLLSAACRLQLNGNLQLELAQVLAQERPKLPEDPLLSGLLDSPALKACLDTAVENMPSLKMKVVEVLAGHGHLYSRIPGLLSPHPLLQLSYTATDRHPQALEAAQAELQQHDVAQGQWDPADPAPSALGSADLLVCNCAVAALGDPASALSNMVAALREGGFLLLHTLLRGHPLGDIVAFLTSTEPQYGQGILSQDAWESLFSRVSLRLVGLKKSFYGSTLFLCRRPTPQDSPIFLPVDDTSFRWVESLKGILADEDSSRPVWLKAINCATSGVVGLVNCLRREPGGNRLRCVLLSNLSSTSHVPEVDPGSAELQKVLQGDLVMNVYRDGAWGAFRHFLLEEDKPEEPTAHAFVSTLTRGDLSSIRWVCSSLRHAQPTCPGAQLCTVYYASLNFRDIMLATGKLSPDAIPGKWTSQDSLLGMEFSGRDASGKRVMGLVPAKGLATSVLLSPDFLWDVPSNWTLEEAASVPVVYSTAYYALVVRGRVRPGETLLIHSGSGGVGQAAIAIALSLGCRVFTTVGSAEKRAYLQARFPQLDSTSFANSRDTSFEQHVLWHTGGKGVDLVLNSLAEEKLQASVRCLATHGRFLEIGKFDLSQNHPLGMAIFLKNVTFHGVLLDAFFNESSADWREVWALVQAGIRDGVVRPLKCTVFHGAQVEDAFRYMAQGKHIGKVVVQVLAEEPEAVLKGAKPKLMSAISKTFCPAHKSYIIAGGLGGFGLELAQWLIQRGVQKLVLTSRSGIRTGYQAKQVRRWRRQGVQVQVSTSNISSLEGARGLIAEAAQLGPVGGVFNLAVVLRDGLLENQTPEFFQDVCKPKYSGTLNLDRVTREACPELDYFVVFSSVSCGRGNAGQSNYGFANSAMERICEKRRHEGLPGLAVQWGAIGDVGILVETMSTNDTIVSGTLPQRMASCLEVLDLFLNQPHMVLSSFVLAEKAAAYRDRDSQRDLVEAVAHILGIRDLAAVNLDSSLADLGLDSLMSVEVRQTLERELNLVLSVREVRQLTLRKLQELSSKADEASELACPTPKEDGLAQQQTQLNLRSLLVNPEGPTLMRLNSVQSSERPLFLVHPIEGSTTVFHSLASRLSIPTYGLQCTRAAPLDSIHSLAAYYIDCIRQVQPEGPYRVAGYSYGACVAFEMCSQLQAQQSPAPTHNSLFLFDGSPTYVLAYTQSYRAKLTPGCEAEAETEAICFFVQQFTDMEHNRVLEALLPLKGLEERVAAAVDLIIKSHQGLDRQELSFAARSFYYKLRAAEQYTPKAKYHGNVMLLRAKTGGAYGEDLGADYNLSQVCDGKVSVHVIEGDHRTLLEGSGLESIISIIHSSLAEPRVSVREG

[28] = system: SK-BR-3; test: Effect on total HER2 protein levels in human SKBR3 cells up to 6 hrs by Western blot analysis; assay type: functional, cell-based; outline: as §1
[29] = system: SK-BR-3; test: Effect on total HER2 protein levels in human SKBR3 cells up to 6 hrs by ELISA; assay type: functional, cell-based
[30] = molecular target: T1, FASN/HER2 (Homo sapiens) (UniProt P04626+P49327); test: Inhibition of FASN/HER2 in human SK-BR-3 cells assessed as reduction in p-ERK1/2 levels after 6 hrs by Western blot analysis; assay type: cell-based; outline: as §1
T1 sequence (P04626 whole entry, looked up): as the sequence (P04626 whole entry) above
T1 sequence (P49327 whole entry, looked up): as the sequence (P49327 whole entry, looked up) above

[31] = molecular target: T1, FASN/HER2 (Homo sapiens); test: Inhibition of FASN/HER2 in human SK-BR-3 cells assessed as reduction in p-AKT levels after 6 hrs by Western blot analysis; assay type: cell-based; outline: as §1
[32] = system: SK-BR-3; test: Effect on total AKT protein levels in human SKBR3 cells up to 24 hrs; assay type: functional, cell-based; outline: as §1
[33] = system: SK-BR-3; test: Effect on total HER protein levels in human SKBR3 cells up to 24 hrs; assay type: functional, cell-based; outline: as §1
[34] = molecular target: Receptor tyrosine-protein kinase erbB-2 (Homo sapiens) (UniProt P04626); test: Inhibition of HER2 signaling in human SK-BR-3 cells up to 24 hrs; assay type: cell-based; outline: as §1
[35] = system: SK-BR-3; test: Effect on total ERK1/2 protein levels in human SKBR3 cells up to 24 hrs; assay type: functional, cell-based; outline: as §1
[36] = system: Mus musculus; test: Toxicity against C57BL/6J mouse assessed as weight loss at 30 to 75 mg/kg, ip administered as single dose measured after 24 hrs; assay type: organism-based; design: dose 30-75 mg/kg, route intraperitoneal; settings: in vivo
Outline: (§3)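 Male C57BL/6J mice, 12 weeks, 23-25 g, acclimatized one week on standard chow, 12 h/12 h light/dark, 22 °C; 4 per group. Fasted 12 h during dark cycle, then one i.p. injection (0.5 mL) of compound or vehicle (DMSO dissolved in RPMI 1640). Free access to chow for 24 h, then body weight recorded and behaviour observed. Weight data mean ± SEM, n=4.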

[37] = system: Mus musculus; test: Toxicity against C57BL/6J mouse assessed as change in food intake at 30 to 75 mg/kg, ip administered as single dose measured after 24 hrs; assay type: organism-based; design: dose 30-75 mg/kg, route intraperitoneal; settings: in vivo; outline: as §3
[38] = system: Mus musculus; test: Toxicity against C57BL/6J mouse assessed as altered behaviour at 30 to 75 mg/kg, ip administered as single dose measured after 24 hrs; assay type: organism-based; design: dose 30-75 mg/kg, route intraperitoneal; settings: in vivo; outline: as §3
[39] = system: Mus musculus; test: Toxicity against C57BL/6J mouse assessed as signs of suffering at 30 to 75 mg/kg, ip administered as single dose measured after 24 hrs; assay type: organism-based; design: dose 30-75 mg/kg, route intraperitoneal; settings: in vivo; outline: as §3
[40] = system: Mus musculus; test: Toxicity against C57BL/6J mouse assessed as distress at 30 to 75 mg/kg, ip administered as single dose measured after 24 hrs; assay type: organism-based; design: dose 30-75 mg/kg, route intraperitoneal; settings: in vivo; outline: as §3
[41] = system: Mus musculus; test: Toxicity against C57BL/6J mouse assessed as weight loss at 30 mg/kg, ip administered as single dose measured after 24 hrs; assay type: organism-based; design: dose 30 mg/kg, route intraperitoneal; settings: in vivo; outline: as §3
[42] = system: Mus musculus; test: Toxicity against C57BL/6J mouse assessed as signs of suffering at 30 mg/kg, ip administered as single dose measured after 24 hrs; assay type: organism-based; design: dose 30 mg/kg, route intraperitoneal; settings: in vivo; outline: as §3

O=C(Oc1ccc(-c2ccc(OC(=O)c3cc(O)c(O)c(O)c3)cc2)cc1)c1cc(O)c(O)c(O)c1
Activity [1]: Non-toxic | inhibition [2]: Active | Activity [3]: tde | IC50 [4]: 17 µM | IC50 [5]: 9 µM | IC50 [6]: 14 µM | IC50 [7]: 24 µM | IC50 [8]: 17 µM | IC50 [9]: 5 µM | IC50 [10]: 1.9 µM | IC50 [11]: 3.8 µM | IC50 [12]: 4 µM | IC50 [13]: 5 µM | IC50 [14]: 70 µM | IC50 [15]: 56 µM | IC50 [16]: 40 µM | IC50 [17]: 1.4 µM | IC50 [18]: 2.1 µM | IC50 [19]: 4 µM | inhibition [20]: Active | Activity [21]: inactive | selectivity ratio [22]: 10 | selectivity ratio [23]: 8 | IC50 [24]: 41 µM | IC50 [25]: 31 µM | IC50 [26]: 4 µM | inhibition [27]: 90% | Activity [28]: inactive | Activity [29]: inactive | inhibition [30]: Active | inhibition [31]: Active | Activity [32]: inactive | Activity [33]: inactive | inhibition [34]: Active | Activity [35]: inactive | Activity [36]: Non-toxic | Activity [37]: Non-toxic | Activity [38]: Non-toxic | Activity [39]: Non-toxic | Activity [40]: Non-toxic

C=C1C(=O)O[C@H](CCCCCCCC)[C@H]1C(=O)O (relative stereo)
Activity [41]: 21% | Activity [42]: Toxic
